This is an account of results in the RNAGym collection of RNA variant scans (doi:10.1126/science.aae0568).

The labels stand for the following.
B1: tRNA (parent)
chain: GUUCCGUUGGCGUAAUGGUAACGCGUCUCCCUCCUAAGGAGAAGACUGCGGGUUCGAGUCCCGUACGGAACG

Variants at the floor of the assay were thinned out.

The variants in the series derive from B1. Put plainly: yeast fitness relative to wild type (ratio to wild type); higher = fitter; tRNA-Arg(CCU), competitive growth, 37 C, YPD. In a few lines:
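For this measurement, the tRNA-Arg(CCU) gene was varied by chemical synthesis at a 3% per-site mutation rate across 69 sites, and each variant was placed at the native genomic locus in Saccharomyces cerevisiae. The pooled strains went through a 24-hour competition in YPD at 37°C in six parallel replicates, with amplicons from start and end populations read by 100-nucleotide paired-end sequencing. Darwinian fitness relative to wild type followed from the change in each genotype's frequency. Genotypes needed ≥ 100 starting reads, and estimates < 0.5 were set to 0.5.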
Turning to G6C C11U A65U, the yeast fitness was found to be 0.578.
As for A21C U28G C66U, the yeast fitness was at most 0.5.
The result for G17C C27A U32C C61A C66U reads at most 0.5; that for U19C A37G G56C, at most 0.5.
With A15G G41C G51C, the yeast fitness was at most 0.5.
Consider C31G A36G, for which the yeast fitness was found to be 0.783.
With G44A G52A C61A, the yeast fitness is 0.565.
Take A20U G25C C60G: the yeast fitness stood at 0.676.
As for G44C C46G A57C, the yeast fitness is at most 0.5.
On to C29G C34U G38C C55A, for which the yeast fitness was at most 0.5.
As for C33G A36U G39A A57U, the figure is at most 0.5.
The result for C5A A15U reads 0.626; that for A14C U19G U32A, at most 0.5; that for U3C G9A G68A, 0.843.
For U7A C30U C46U C49U, the yeast fitness is at most 0.5.
Take G25A C62A: the yeast fitness was 0.843.
Take C27G C46U G51A: the yeast fitness was found to be 0.633.
Consider A43U A57G, for which the yeast fitness was 1.01.
Consider C62U A69C, for which the yeast fitness is 1.02.
For the variant C29A C55A, the yeast fitness is at most 0.5.
The result for G9A C30A A42C G68A reads at most 0.5; that for G9C G18C, 0.525; that for C24A A42U G44A, 0.581.
The result for G44C G56A reads 0.795; that for C5A A21C A43U C46G, 0.541; that for C29G C30G C49A, 0.839.
Turning to G10A A14U C30U A37C U53A, the yeast fitness is at most 0.5.
On to U47A U59C, for which the yeast fitness is 0.873.
On to A14U A36U G38A U54A, for which the yeast fitness is 0.536.
Regarding A15U C30U A57G, the yeast fitness was at most 0.5.
As to U13G U47A G68A, the yeast fitness amounted to 0.737.
The result for G39C A40U U64G reads at most 0.5.
Consider U28C U54C, for which the yeast fitness turned out to be 0.909.
As for U53A C61U U64A, the figure is at most 0.5.
G6A G39A G52C C55G: the yeast fitness was at most 0.5.
A14G C31G C46G: the yeast fitness came out at 0.577.
The result for U7G U13C A37U reads at most 0.5; that for G23C C29G A43U G50A G68U, at most 0.5.
Turning to U2G G18C C29G C30A C34G G48C, the yeast fitness was found to be 0.604.
Regarding A21U G56C U64C, the yeast fitness is at most 0.5.
The result for U16A A21U C46U C61G reads at most 0.5; that for G18C C29U C34U G58C, at most 0.5.
With C11U U13G C29U C34G C46G G58A, the yeast fitness was at most 0.5.
As for G12C A20U C31A A65G, the yeast fitness was at most 0.5.
The result for A14C G50A G63C reads 0.522; that for G17A U53G C55U, at most 0.5.
In the case of C33A G52A, the yeast fitness was at most 0.5.
In the case of U35C C60U, the yeast fitness amounted to 0.546.
For the variant U26G A45G C46U G50A U53G C66U A69U, the yeast fitness is at most 0.5.
For the variant C5A A20C A36G, the yeast fitness stood at 0.626.
Regarding G6A C11U, the yeast fitness stood at 0.801.
As to C27U U28A U32A C34U A36C C55A G68A, the yeast fitness was at most 0.5.
For U28A A36U G48C, the yeast fitness was at most 0.5.
With A21U A45C, the yeast fitness was 0.913.
For the variant C5U C55A G68C, the yeast fitness is at most 0.5.
A21U C29U A69G: the yeast fitness is at most 0.5.
Take C49A G68A: the yeast fitness turned out to be 0.64.
On to U19C C24G A37U U47A, for which the yeast fitness is 0.524.
Take C27A A36U A37U: the yeast fitness came to 0.638.
In the case of U16G G23A A40C, the yeast fitness is at most 0.5.
On to A15G C24G C29U C34G U35C C46G, for which the yeast fitness was found to be 0.618.
With C11G A20U C24A G25C A40G G58C, the yeast fitness was at most 0.5.
C33A A37U A57G: the yeast fitness amounted to 0.545.
In the case of G23A C29G C55A, the yeast fitness stood at 0.536.
As for G17A A37U G38A, the yeast fitness was at most 0.5.
Regarding A36C A45U U47C G52C A65U G67C, the yeast fitness was at most 0.5.
In the case of C27A A45C C49A C61U, the yeast fitness was at most 0.5.
On to U19C C24U U53A C62A C66U, for which the yeast fitness was at most 0.5.
Regarding G6A G23A A42G C46U C55G, the yeast fitness worked out at 0.522.
The result for G23A U35G G58A reads at most 0.5.
Consider C24U G50A, for which the yeast fitness came to 0.844.
Regarding U3A A20C U32A, the yeast fitness was at most 0.5.
Turning to G23A C31U G56U A65U G68C, the yeast fitness was at most 0.5.
For the variant A20C C29U C31G U32A C33A U53C, the yeast fitness is at most 0.5.
With G25C C49U C62G C66U, the yeast fitness came out at 0.539.
Consider A36U C62G, for which the yeast fitness was determined as 0.623.
C11A C29G A57G: the yeast fitness was at most 0.5.
Consider G6C G67U, for which the yeast fitness amounted to 0.844.
Consider C22U C46G C55A, for which the yeast fitness was at most 0.5.
Consider G6A G50A U53G A69G, for which the yeast fitness is at most 0.5.
Consider U32A C46A G58A, for which the yeast fitness is at most 0.5.
Take U2A A21G C29G C49A G67A: the yeast fitness was at most 0.5.
For the variant U3A U19A A70C, the yeast fitness was 0.812.
For A14U A36G A40G A65U, the yeast fitness was at most 0.5.
As for G17A U19A C30G, the figure is 0.66; as for C30U C31G A43C G51A, 0.565; as for U3C U32A G41A C46U, at most 0.5.
The result for G23C A57G G63C A65U reads at most 0.5; that for G44C U53C, 0.797.
As to U7A C11U C22U G38C, the yeast fitness was at most 0.5.
As for U19C A20C A21U C55U A65U, the yeast fitness is at most 0.5.
For the variant G39A C61A A69U, the yeast fitness was at most 0.5.
Turning to G9C G12A C62G G67A, the yeast fitness came out at 0.618.
Take C4G C11A A14C: the yeast fitness is at most 0.5.
Consider G25C A65C, for which the yeast fitness was determined as 1.03.
For U3C C11A C27G C33A, the yeast fitness is 0.579.
With U16A C30A, the yeast fitness amounted to 0.912.
With U7C G18A C31A, the yeast fitness stood at 0.541.
The result for G25C G39C G44C C60U G68C reads at most 0.5; that for A20G C30G G56C C62U, at most 0.5; that for U2C G25C A70G, 0.978.
U3A A45G: the yeast fitness was found to be 1.
Turning to C24U U26C, the yeast fitness came out at 0.986.
For C27G C33G G41A A65C, the yeast fitness is at most 0.5.
In the case of U3C C34A A37C G39A A45G C62U, the yeast fitness came to 0.534.
As for U7A C27U C46G, the yeast fitness was found to be 0.691.
Turning to G18C A20G C29A C49U, the yeast fitness was at most 0.5.
Take U13A C22G C31G: the yeast fitness stood at 0.547.
C30U U32C U54A: the yeast fitness was at most 0.5.
Consider U16C C34G C55G, for which the yeast fitness was at most 0.5.
As for G10A A21U, the figure is 0.609; as for G10A A21C, 0.693; as for C4G U26A A43U C46G, 0.593.
The result for G9A reads 0.991.
With C60G A70G, the yeast fitness came to 0.58.
As to U26C C66G A69C, the yeast fitness was at most 0.5.
As to A14U C30G G51C, the yeast fitness is at most 0.5.
Turning to C11A C30G G48C, the yeast fitness was at most 0.5.
As to C24A C33U C34A A43U C46G, the yeast fitness was at most 0.5.
C30A A36U G38C C66A: the yeast fitness worked out at 0.577.
The result for G10A A14G reads 0.671; that for C5A G17C C49U A57C, at most 0.5; that for C4U G44C, 1.01.
G6A U47G U54C: the yeast fitness was at most 0.5.
Consider C4A C62A, for which the yeast fitness worked out at 0.675.
Take C4U G51C: the yeast fitness stood at 0.637.
For G17A C30U A36C A43C, the yeast fitness is at most 0.5.
C11U U64C A65G: the yeast fitness stood at 0.667.
With G25C U26G C46G, the yeast fitness was 0.576.
Take C11G G23C A36G A37G A70G: the yeast fitness came out at 0.55.
C46G C55U A57C C61G: the yeast fitness is at most 0.5.
For U26C A37C A40U A57C U64G, the yeast fitness is at most 0.5.
Take A21C C34G G41C G67C: the yeast fitness was found to be 0.653.
For G41A C60G C61G C62U, the yeast fitness worked out at 0.682.
As to U28A C61A, the yeast fitness is 0.612.
As to U13G C22U G44A, the yeast fitness amounted to 0.641.
The result for U2C A15G U19A A20U A37U A45G U47G C61G reads 0.676; that for C27A C31A A37C C46G, at most 0.5; that for C11G G17A C22U C27U A57C, at most 0.5.
The result for A45U C55U A70C reads 0.589; that for C5A A20C C22A C24U C31U, 0.685.
As for C29A C33U C55G, the yeast fitness was found to be 0.633.
For the variant A14C G18A G44A U59C C66G, the yeast fitness is at most 0.5.
On to C31U C33U A37C C55U, for which the yeast fitness was at most 0.5.
With A14G C49G, the yeast fitness was determined as 0.815.
In the case of G9C G23C C30G G44A G58C G63A A70G, the yeast fitness was at most 0.5.
Turning to G9A U32C, the yeast fitness came to 0.943.
On to G12C A14G A15C G41A A42C G50C A70G, for which the yeast fitness is at most 0.5.
On to A21G C55G C66U A69C, for which the yeast fitness is at most 0.5.
C4G C5U G12C: the yeast fitness was at most 0.5.
For C29A G44C G67A, the yeast fitness was at most 0.5.
In the case of A42G C61G C66A, the yeast fitness is at most 0.5.
For U13A C22G U32C A42C G48C C55G, the yeast fitness is at most 0.5.
On to C11G C27U A43C C61G, for which the yeast fitness is at most 0.5.
Consider C11A U16C U32G C49G C55A C66G A70C, for which the yeast fitness is at most 0.5.
With A14C U59C C62A, the yeast fitness is at most 0.5.
With G18A C46G A65U, the yeast fitness was determined as 0.697.
The result for C22U U47A C60U G67C A69U reads at most 0.5; that for C55G A65G, 0.528; that for G44C A57U U64A G68C, at most 0.5.
In the case of A42U A57G C62A U64G C66G, the yeast fitness is at most 0.5.
Consider A15C U35A A36G G41A U47A, for which the yeast fitness was at most 0.5.
Turning to A20G U26A C66A, the yeast fitness is at most 0.5.
For the variant U7C C61G C62U, the yeast fitness was at most 0.5.
Consider G51A C62U, for which the yeast fitness stood at 0.763.
For the variant U26C G41A U47C C61G C62U, the yeast fitness was at most 0.5.
As for C4A C46A G56A, the yeast fitness was 0.736.
